Legend:
[1] = target: Mast/stem cell growth factor receptor Kit (Homo sapiens, UniProt P10721); experiment: Inhibition of cKit
Method in brief: (§1)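 Tyrosine kinases (recombinant, His/GST-purified or commercial) measured by HTRF: 0.5 µM biotinylated peptide, ATP 10 µM to 1 mM, inhibitor in 2% DMSO, 1 h in 50 mM Hepes pH 7.4 with MgCl2, MnCl2, Na3VO4, DTT, BSA. IC50 from six-point titrations; Ki via Cheng-Prusoff.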

[2] = target: Tyrosine-protein kinase JAK3 (Homo sapiens, UniProt P52333); experiment: Inhibition of JAK3
Method in brief: (§2)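 Recombinant tyrosine kinases were incubated 1 h with biotinylated peptide (0.5 µM), ATP (10 µM to 1 mM) and inhibitor in 2% DMSO. Buffer was 50 mM Hepes pH 7.4 with MgCl2, MnCl2 and vanadate. Detection was HTRF: Eu anti-pY antibody plus streptavidin-APC, read 60 min later. IC50 came from titration curves, converted to Ki by Cheng-Prusoff.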

[3] = target: T1, Serine/threonine-protein kinase Sgk1 (Homo sapiens, UniProt O00141); experiment: Inhibition of SGK
T1 sequence (O00141 whole entry): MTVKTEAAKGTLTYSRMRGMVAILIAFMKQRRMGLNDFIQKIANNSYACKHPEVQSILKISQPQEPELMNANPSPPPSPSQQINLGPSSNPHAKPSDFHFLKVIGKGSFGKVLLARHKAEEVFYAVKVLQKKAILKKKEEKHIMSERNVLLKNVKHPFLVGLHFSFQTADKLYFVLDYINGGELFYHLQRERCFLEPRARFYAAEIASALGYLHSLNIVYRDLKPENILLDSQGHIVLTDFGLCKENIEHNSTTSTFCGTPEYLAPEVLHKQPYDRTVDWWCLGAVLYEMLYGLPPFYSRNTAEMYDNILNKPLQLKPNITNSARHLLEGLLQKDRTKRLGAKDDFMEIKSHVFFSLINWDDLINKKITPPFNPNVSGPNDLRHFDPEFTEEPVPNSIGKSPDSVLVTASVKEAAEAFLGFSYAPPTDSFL

[4] = target: Receptor tyrosine-protein kinase erbB-2 (Homo sapiens, UniProt P04626); experiment: Inhibition of ErbB2; method in brief: as §2
[5] = target: Tyrosine-protein kinase JAK2 (Homo sapiens, UniProt O60674); experiment: Inhibition of JAK2; method in brief: as §2
[6] = target: Death-associated protein kinase 3 (Homo sapiens, UniProt O43293); experiment: Inhibition of ZipK
[7] = target: Vascular endothelial growth factor receptor 1 (Homo sapiens, UniProt P17948); experiment: Inhibition of Flt1; method in brief: as §2
[8] = target: Tyrosine-protein kinase Lyn (Homo sapiens, UniProt P07948); experiment: Inhibition of Lyn; method in brief: as §2
[9] = target: Tyrosine-protein kinase Fyn (Homo sapiens, UniProt P06241); experiment: Inhibition of Fyn; method in brief: as §2
[10] = target: Serine/threonine-protein kinase pim-2 (Homo sapiens, UniProt Q9P1W9); experiment: Inhibition of Pim2
[11] = target: Tyrosine-protein kinase Blk (Homo sapiens, UniProt P51451)
[12] = target: Activated CDC42 kinase 1 (Homo sapiens, UniProt Q07912); experiment: Inhibition of CDC42
Method in brief: (§3)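 Recombinant kinases were commercial, or baculovirus-expressed and purified by His-tag or GST affinity. Each was incubated 1 h with biotinylated substrate peptide (2 µM), γ-[33P]-ATP (5 µM) and inhibitor (3-10000 nM, 2% DMSO) in 25 mM Hepes pH 7.5, 10 mM MgCl2, Na3VO4. Reactions were stopped with EDTA/NaCl and read by streptavidin FlashPlate capture. IC50 came from titrations, converted to Ki by Cheng-Prusoff.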

[13] = target: Tyrosine-protein kinase ABL1 (Homo sapiens, UniProt P00519); experiment: Inhibition of Abl; method in brief: as §2
[14] = target: T2, Calcium/calmodulin-dependent protein kinase type IV (Homo sapiens, UniProt Q16566); experiment: Inhibition of CaMK4; method in brief: as §3
T2 sequence (Q16566 whole entry): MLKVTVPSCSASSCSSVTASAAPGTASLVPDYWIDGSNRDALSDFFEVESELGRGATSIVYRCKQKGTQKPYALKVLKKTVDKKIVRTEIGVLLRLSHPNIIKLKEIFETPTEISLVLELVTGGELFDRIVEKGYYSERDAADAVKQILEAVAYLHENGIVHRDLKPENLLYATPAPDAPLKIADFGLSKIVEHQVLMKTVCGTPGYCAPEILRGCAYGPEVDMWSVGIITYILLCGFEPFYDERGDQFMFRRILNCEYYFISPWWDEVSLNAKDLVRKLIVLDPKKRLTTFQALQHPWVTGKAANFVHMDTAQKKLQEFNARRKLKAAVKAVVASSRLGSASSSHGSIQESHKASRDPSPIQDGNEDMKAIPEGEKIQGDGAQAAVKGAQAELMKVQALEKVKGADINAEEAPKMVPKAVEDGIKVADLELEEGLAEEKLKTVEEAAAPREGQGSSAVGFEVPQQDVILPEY

[15] = target: Macrophage colony-stimulating factor 1 receptor (Homo sapiens, UniProt P07333); experiment: Inhibition of CSF1R; method in brief: as §2
[16] = target: Insulin receptor (Homo sapiens, UniProt P06213)
[17] = target: 3-phosphoinositide-dependent protein kinase 1 (Homo sapiens) (UniProt O15530); experiment: Inhibition of PDK1
[18] = target: Fibroblast growth factor receptor 3 (Homo sapiens, UniProt P22607); experiment: Inhibition of FGFR3; method in brief: as §2
[19] = target: Non-receptor tyrosine-protein kinase TYK2 (Homo sapiens, UniProt P29597); experiment: Inhibition of Tyk2; method in brief: as §1
[20] = target: Hepatocyte growth factor receptor (Homo sapiens, UniProt P08581)
[21] = target: Tyrosine-protein kinase Lck (Homo sapiens, UniProt P06239)
[22] = target: Fibroblast growth factor receptor (Homo sapiens, UniProt P22607+P11362+P22455+P21802); experiment: Inhibition of FGFR; type: protein assay; method in brief: as §2
[23] = target: High affinity nerve growth factor receptor (Homo sapiens, UniProt P04629)
[24] = target: Inhibitor of nuclear factor kappa-B kinase subunit beta (Homo sapiens, UniProt O14920); experiment: Inhibition of IKK-beta; method in brief: as §3
[25] = target: BDNF/NT-3 growth factors receptor (Homo sapiens, UniProt Q16620); experiment: Inhibition of TrkB; method in brief: as §1
[26] = target: Serine/threonine-protein kinase PAK 4 (Homo sapiens, UniProt O96013); experiment: Inhibition of PAK4; method in brief: as §3
[27] = target: Receptor-type tyrosine-protein kinase FLT3 (Homo sapiens, UniProt P36888); experiment: Inhibition of Flt3; method in brief: as §2
[28] = target: Proto-oncogene tyrosine-protein kinase Src (Homo sapiens, UniProt P12931); experiment: Inhibition of Src; method in brief: as §1
[29] = Cmax in po dosed Sprague-Dawley rat; type: ADME, organism-based; parameters: route oral; settings: in vivo
Method in brief: (§4)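 Sprague-Dawley rats were dosed orally. Oral half-life is reported in hours and Cmax as the maximum plasma concentration in µM. AUC is total oral exposure from t = 0 to t = ∞, in µg·h/mL.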

[30] = Tmax in po dosed Sprague-Dawley rat; type: ADME, organism-based; settings: in vivo
[31] = Oral bioavailability in Sprague-Dawley rat; type: ADME, organism-based; settings: in vivo
[32] = Plasma clearance in iv dosed Sprague-Dawley rat; type: ADME, organism-based
[33] = Half life in iv dosed Sprague-Dawley rat; type: ADME, organism-based; settings: in vivo
Method in brief: (§5)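 Sprague-Dawley rats received 5 mg/kg intravenously. Half-life is reported in hours. AUC is total drug exposure after iv dosing, from t = 0 to t = ∞, in µg·h/mL.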

[34] = target: Mitogen-activated protein kinase 13 (Homo sapiens, UniProt O15264)
[35] = AUC in iv dosed Sprague-Dawley rat; type: ADME, organism-based; settings: plasma; method in brief: as §5
[36] = Half life in po dosed Sprague-Dawley rat; type: ADME, organism-based; settings: in vivo; method in brief: as §4
[37] = AUC in po dosed Sprague-Dawley rat; type: ADME, organism-based; settings: plasma; method in brief: as §4
[38] = Volume of distribution at steady state in iv dosed Sprague-Dawley rat; type: ADME, organism-based; settings: in vivo, read-out: Vss
[39] = Volume of distribution in iv dosed Sprague-Dawley rat; type: ADME, organism-based; settings: in vivo, read-out: Vdss

Chain of Activated CDC42 kinase 1 (Q07912 whole entry): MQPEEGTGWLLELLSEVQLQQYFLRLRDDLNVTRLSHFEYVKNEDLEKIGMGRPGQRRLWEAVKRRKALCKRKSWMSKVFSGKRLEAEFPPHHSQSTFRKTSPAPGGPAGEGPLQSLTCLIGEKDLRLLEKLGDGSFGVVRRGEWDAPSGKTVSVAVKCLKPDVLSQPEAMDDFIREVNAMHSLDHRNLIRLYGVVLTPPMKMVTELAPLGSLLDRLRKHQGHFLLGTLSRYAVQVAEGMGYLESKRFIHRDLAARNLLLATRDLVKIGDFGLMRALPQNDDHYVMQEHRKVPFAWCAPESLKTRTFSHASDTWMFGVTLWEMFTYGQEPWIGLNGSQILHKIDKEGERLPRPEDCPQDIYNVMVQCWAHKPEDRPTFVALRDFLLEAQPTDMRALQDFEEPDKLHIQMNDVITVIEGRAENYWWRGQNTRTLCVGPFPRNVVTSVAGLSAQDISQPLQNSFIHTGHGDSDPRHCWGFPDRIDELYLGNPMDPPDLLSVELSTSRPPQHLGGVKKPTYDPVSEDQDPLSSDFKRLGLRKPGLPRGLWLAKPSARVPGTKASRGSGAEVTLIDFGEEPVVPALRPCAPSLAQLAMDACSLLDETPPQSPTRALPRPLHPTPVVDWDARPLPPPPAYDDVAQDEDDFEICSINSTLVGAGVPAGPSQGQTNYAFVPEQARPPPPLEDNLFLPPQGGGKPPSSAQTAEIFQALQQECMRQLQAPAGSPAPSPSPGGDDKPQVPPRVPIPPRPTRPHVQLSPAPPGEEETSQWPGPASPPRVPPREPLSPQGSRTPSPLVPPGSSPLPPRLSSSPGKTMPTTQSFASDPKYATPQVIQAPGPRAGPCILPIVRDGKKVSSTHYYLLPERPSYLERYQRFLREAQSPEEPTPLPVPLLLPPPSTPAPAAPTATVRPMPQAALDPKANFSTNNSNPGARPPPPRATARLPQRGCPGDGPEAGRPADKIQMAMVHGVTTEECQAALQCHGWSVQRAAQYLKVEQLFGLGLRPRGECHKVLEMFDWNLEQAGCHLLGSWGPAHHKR
Chain of Receptor tyrosine-protein kinase erbB-2 (P04626 whole entry): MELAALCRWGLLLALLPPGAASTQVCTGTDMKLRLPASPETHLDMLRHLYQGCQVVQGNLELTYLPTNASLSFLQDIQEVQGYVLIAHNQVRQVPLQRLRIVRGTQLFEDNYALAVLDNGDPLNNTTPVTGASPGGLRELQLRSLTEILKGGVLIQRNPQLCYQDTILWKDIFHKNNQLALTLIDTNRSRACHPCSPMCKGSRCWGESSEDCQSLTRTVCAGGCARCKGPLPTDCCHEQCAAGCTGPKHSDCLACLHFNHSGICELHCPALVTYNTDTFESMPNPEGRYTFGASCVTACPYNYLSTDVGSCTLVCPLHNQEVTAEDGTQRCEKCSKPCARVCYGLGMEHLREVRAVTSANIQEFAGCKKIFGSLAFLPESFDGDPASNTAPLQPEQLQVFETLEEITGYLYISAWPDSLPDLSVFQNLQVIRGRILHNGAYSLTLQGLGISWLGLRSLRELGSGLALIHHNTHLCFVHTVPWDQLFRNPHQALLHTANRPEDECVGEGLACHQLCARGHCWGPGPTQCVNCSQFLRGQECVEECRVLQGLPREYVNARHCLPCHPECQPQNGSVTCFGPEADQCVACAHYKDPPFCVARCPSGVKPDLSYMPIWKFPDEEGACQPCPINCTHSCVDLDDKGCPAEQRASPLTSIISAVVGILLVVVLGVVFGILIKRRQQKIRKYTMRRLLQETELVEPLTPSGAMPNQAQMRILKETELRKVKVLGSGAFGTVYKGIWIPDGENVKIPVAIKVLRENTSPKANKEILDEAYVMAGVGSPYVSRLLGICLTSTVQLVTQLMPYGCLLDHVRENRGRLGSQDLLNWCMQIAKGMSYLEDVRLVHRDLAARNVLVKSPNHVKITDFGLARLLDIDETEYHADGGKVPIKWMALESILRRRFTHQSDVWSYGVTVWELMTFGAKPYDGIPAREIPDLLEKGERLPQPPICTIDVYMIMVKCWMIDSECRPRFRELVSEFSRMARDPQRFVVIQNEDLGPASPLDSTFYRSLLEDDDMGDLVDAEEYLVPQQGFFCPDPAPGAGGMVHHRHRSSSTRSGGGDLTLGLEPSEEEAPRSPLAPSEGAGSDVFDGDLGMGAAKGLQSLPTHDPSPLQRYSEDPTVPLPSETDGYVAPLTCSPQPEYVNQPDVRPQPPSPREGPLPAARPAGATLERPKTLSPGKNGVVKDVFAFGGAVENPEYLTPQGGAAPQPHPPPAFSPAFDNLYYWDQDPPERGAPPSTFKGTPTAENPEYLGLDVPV
Chain of Tyrosine-protein kinase ABL1 (P00519 whole entry): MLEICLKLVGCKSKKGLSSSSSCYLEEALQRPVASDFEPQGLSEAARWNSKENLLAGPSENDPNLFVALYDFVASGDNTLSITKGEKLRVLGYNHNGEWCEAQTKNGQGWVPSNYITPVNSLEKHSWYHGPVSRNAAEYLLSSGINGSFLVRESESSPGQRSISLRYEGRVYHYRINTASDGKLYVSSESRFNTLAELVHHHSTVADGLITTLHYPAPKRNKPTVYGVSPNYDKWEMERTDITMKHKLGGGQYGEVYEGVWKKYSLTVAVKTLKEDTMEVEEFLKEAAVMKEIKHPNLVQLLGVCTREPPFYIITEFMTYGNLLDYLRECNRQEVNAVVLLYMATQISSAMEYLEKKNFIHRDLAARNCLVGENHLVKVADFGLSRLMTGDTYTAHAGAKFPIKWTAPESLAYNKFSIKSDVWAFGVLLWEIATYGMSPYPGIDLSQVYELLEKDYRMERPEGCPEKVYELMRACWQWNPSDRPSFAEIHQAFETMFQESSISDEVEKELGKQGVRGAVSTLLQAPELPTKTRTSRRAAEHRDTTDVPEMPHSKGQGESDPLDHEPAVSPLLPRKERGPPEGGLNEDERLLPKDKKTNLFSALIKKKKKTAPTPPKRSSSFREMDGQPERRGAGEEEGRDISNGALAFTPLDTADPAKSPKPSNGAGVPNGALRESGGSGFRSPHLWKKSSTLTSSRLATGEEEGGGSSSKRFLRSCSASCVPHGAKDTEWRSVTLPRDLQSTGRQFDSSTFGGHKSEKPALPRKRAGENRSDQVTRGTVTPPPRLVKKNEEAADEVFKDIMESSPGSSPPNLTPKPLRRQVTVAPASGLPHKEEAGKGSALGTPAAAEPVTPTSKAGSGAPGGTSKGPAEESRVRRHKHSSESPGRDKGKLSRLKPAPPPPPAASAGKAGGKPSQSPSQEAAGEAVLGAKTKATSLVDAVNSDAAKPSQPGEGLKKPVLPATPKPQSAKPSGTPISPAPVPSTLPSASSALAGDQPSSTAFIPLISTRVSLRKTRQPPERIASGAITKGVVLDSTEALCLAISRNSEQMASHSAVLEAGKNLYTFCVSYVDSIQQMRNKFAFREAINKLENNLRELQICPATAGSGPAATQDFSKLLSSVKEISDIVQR
Chain of Tyrosine-protein kinase Fyn (P06241 whole entry): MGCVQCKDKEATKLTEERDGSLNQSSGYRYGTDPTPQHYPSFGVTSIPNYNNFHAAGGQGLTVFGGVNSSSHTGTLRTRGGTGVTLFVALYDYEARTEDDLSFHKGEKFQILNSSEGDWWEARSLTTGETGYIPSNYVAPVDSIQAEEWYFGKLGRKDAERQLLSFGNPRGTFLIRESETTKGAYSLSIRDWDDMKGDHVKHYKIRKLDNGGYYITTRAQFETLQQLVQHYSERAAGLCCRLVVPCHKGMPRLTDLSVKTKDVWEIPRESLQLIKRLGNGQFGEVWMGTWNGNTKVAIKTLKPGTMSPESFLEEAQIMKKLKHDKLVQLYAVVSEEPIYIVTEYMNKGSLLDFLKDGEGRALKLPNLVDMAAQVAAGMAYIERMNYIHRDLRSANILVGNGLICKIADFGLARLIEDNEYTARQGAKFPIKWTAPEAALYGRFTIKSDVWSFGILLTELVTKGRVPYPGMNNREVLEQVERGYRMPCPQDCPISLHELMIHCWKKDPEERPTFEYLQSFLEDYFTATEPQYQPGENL
Chain of Tyrosine-protein kinase Lyn (P07948 whole entry): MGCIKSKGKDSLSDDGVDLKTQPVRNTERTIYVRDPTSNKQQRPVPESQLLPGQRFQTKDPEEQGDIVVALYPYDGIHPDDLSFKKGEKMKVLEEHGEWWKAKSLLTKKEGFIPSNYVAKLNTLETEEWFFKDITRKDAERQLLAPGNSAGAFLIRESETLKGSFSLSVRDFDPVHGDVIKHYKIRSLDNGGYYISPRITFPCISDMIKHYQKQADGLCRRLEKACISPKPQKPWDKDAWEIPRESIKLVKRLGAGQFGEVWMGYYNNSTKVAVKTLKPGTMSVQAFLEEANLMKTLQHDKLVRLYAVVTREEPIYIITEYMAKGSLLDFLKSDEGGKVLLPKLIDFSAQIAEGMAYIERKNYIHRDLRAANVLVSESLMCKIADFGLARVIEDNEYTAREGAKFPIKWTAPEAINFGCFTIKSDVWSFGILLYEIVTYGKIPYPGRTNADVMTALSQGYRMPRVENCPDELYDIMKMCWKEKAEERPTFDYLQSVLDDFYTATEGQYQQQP
Chain of Tyrosine-protein kinase Blk (P51451 whole entry): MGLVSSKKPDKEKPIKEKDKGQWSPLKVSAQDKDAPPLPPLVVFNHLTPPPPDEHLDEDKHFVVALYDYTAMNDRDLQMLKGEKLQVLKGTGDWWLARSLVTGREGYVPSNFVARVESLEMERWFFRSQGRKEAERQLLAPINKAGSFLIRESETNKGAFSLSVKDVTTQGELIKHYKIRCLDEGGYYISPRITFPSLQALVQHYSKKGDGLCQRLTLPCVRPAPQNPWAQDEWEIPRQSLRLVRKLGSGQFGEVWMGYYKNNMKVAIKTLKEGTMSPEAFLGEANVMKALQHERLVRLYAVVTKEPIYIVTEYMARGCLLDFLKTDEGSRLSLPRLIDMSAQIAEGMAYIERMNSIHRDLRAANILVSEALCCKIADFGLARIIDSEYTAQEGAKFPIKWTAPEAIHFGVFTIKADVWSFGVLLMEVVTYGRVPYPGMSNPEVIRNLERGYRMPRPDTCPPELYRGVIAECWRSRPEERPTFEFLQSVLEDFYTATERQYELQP

| Compound | Ki [1] [µM] | Ki [2] [µM] | Ki [3] [µM] | Ki [4] [µM] | Ki [5] [µM] | Ki [6] [µM] | Ki [7] [µM] | Ki [8] [µM] | Ki [9] [µM] | Ki [10] [µM] | Ki [11] [µM] | Ki [12] [µM] | Ki [13] [µM] | Ki [14] [µM] | also measured |
| --- | --- | --- | --- | --- | --- | --- | --- | --- | --- | --- | --- | --- | --- | --- | --- |
| CCOc1nc(NC(C)=O)cc(N)c1C#N | > 1.2 | > 1.7 | > 9.4 | > 1.4 | > 1.5 | > 1.4 | > 0.44 | > 1.7 | > 0.81 | > 1.4 | > 1.5 | > 9.5 | > 0.71 | > 8.6 | – |
| CC(=O)Nc1cc(N)c(C#N)c(-c2ccccc2)n1 | > 1.2 | > 1.7 | > 9.4 | > 1.4 | > 1.5 | > 1.4 | > 0.44 | > 1.7 | > 0.81 | > 1.4 | > 1.5 | > 9.5 | > 0.71 | > 8.6 | Ki [15]: > 2.5 µM; Ki [16]: > 5.2 µM; Ki [17]: > 3.8 µM; Ki [18]: > 1.9 µM; Ki [19]: > 1.9 µM; Ki [20]: > 2.9 µM; Ki [21]: > 2.7 µM; Ki [22]: > 4.7 µM; Ki [23]: > 2.5 µM; Ki [24]: > 3.2 µM; Ki [25]: > 4.5 µM; Ki [26]: > 5.5 µM; Ki [27]: > 2.5 µM; Ki [28]: > 1.9 µM |
| CCOc1nc(NC(=O)Cc2cc(OC)ccc2OC)cc(N)c1C#N | – | – | > 9.4 | – | – | – | – | – | – | – | – | > 9.5 | – | > 8.6 | Cmax [29]: 310 nM; Tmax [30]: 1.98 min; bioavailability [31]: 2.7%; clearance [32]: 20 mL/min/kg; half-life [33]: 1.4 h; Ki [34]: > 6.9 µM; AUC [35]: 4100 ng·h/mL; half-life [36]: 1.1 h; AUC [37]: 110 ng·h/mL; Vd [38]: 1.2 L/kg; Vd [39]: 2.6 L/kg |
